Test system: RAW264.7
Test: Antiinflammatory activity in mouse RAW264.7 cells assessed as inhibition of LPS-stimulated nitric oxide production pretreated for 2 hrs before LPS challenge measured after 18 hrs by Griess method
Assay type: functional, cell-based
Summary of the method: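 Murine RAW264.7 macrophages are stimulated with LPS, and NO released into the medium is measured. The read-out is an IC50.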

| SMILES | IC50 |
| --- | --- |
| COC(=O)/C(C)=C1/C(=O)[C@H](O)[C@]2(C)C3=C1[C@]14OC(=O)C(COC(C)=O)=C1C[C@H]1C[C@H]5C[C@H]5[C@]1(C)[C@@H]4C[C@]3(O)[C@H]1C[C@H]12 [SHIZUKAOL D] | 7.22 µM |
| CC1=C2C3=C4C(=C[C@@H]5[C@]36OC(=O)C3=C6C[C@H]6[C@](O)(COC(=O)/C(C)=C/COC(=O)CCC(=O)OC3)[C@H]3C[C@H]3[C@]56C)[C@H]3C[C@H]3[C@]4(C)[C@@H](O)[C@@]2(O)OC1=O | 0.22 µM |
| C[C@@H]1C[C@H]2[C@@H]3CCC4=CC(=O)C=C[C@]4(C)[C@@]3(F)[C@@H](O)C[C@]2(C)[C@@]1(O)C(=O)CO [DEXAMETHASONE] | 0.47 µM |
| COC(=O)/C(C)=C1\C(=O)[C@H](O)[C@]2(C)C3=C(C[C@@H]4[C@]5(OC(=O)C6=C5C[C@H]5[C@](O)(COC(=O)/C(C)=C/COC(=O)CCC(=O)OC6)[C@H]6C[C@H]6[C@]45C)[C@H]31)[C@H]1C[C@H]12 [SHIZUKAOL B] | 0.15 µM |
| CCO[C@]12OC(=O)C(C)=C1C1=C3[C@@](C)(C2=O)[C@@H]2C[C@@H]2[C@@]3(O)C[C@@H]2[C@]13OC(=O)C1=C3C[C@H]3[C@](O)(COC(=O)/C(C)=C/COC(=O)CCC(=O)OC1)[C@H]1C[C@H]1[C@]23C | > 10 µM |

Second part, the compound after the results:

| IC50 | SMILES |
| --- | --- |
| > 10 µM | CC1=C2C[C@@H]3[C@](C)(CCC[C@]3(C)O)C[C@]2(O)OC1=O |
| > 10 µM | C=C1CC[C@H]2C(C)(C)[C@@H](O)CC[C@]2(C)[C@H]1C/C=C(\C)C=O |
| > 10 µM | CC1=C2C[C@@H]3[C@](C)(CCC[C@]3(C)O)C[C@@H]2OC1=O |
| > 10 µM | C=C1CC[C@@H]2[C@](C)(O)C[C@@]3(O)OC(=O)C(C)=C3[C@@]2(O)C1 |
| > 10 µM | C=C1C[C@@H](O)[C@H]2C(C)(C)[C@@H](O)CC[C@]2(C)[C@H]1C/C=C(\C)C=O |

— ChEMBL document CHEMBL2034896, “Terpenoids from Chloranthus serratus and their anti-inflammatory activities” (J Nat Prod, 2012)
